Experimental data published in ChEMBL document CHEMBL3997773, “Synthesis of C-4-Substituted Steviol Derivatives and Their Inhibitory Effects against Hepatitis B Virus” (J Nat Prod, 2016).
Activity calls are given as the source filed them. The rule behind the calls is not given here.

Experiments:
Huh-7 [1] = assay: Effect on IKKalpha protein expression in human HuH7 cells transfected with pHBV1.2 at 2.5 ug/ml after 2 days by immunoblot method relative to control; type: functional
Summary of the method: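 HBV adw2 genome plasmid pHBV1.2 transfected into Huh7 for 2 days, then 2.5, 5 or 10 μg/mL for another 2 days. Whole-cell protein extracted with protease inhibitors, then SDS-PAGE immunoblot for NF-κB and MAPK pathway proteins. Blots are representative of three sets of experiments.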

[2] = molecular target: Transcription factor p65 (Homo sapiens) (UniProt Q04206); assay: Decrease in NF-kB p65 phosphorylation in human HuH7 cells transfected with pHBV1.2 at 2.5 ug/ml after 2 days by immunoblot method relative to control; type: cell-based
Transcription factor p65 (Homo sapiens), sequence (Q04206 whole entry): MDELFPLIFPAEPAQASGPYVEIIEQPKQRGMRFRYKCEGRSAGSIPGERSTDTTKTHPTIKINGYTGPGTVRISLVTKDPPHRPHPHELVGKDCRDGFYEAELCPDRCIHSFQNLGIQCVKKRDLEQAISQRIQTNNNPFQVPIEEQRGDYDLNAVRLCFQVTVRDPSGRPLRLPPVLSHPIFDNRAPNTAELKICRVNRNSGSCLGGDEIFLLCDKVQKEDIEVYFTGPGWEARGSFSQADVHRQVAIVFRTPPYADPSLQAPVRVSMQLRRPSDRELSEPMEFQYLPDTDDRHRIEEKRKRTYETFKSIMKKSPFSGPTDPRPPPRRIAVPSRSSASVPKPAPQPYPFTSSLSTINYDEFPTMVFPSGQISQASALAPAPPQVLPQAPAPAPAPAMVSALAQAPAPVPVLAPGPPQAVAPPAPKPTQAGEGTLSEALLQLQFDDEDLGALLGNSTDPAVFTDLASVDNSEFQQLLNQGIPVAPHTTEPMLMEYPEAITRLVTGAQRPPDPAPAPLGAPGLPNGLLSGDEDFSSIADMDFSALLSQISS
Summary of the method: (§1)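 Huh7 cells were transfected with pHBV1.2 for 2 days, then treated at 2.5, 5 or 10 μg/mL for another 2 days. Whole-cell protein was extracted with protease inhibitors. NF-κB p65/p50, phospho-p65, IKKα/β and IκBα/phospho-IκBα were detected by immunoblot. Blots are representative of three experiments.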

Huh-7 [3] = assay: Decrease in ERK1/2 protein expression in human HuH7 cells transfected with pHBV1.2 at 2.5 to 10 ug/ml after 2 days by immunoblot method
Huh-7 [4] = assay: Decrease in IKBalpha protein expression in human HuH7 cells transfected with pHBV1.2 at 10 ug/ml after 2 days by immunoblot method relative to control; type: functional; summary of the method: as §1
[5] = test system: Hepatitis B virus subtype adw2; assay: Antiviral activity against Hepatitis B virus subtype adw2 infected in human HuH7 cells cotransfected with pCMV-p65 assessed as inhibition of viral DNA replication at 10 ug/ml after 2 days by RT-PCR method; type: functional, cell-based
Summary of the method: (§2)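 Huh7 cells were cotransfected with pHBV1.2 and, where stated, 0.5 or 2.5 μg pCMV-p65 (or empty vector) for 2 days, then treated at 10 μg/mL for 2 days. In separate wells, HBV-expressing cells received 10 μg/mL with or without anisomycin (10 μM) for 2 days. Secreted viral particles were kit-isolated and HBV DNA was measured by real-time PCR, n = 3.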

Huh-7 [6] = assay: Decrease in p38 MAPK protein expression in human HuH7 cells transfected with pHBV1.2 at 10 ug/ml after 2 days by immunoblot method relative to control
[7] = Selectivity index, ratio of TC50 for human HepG2.2.15 cells to IC50 for Hepatitis B virus subtype adw2 infected in human HuH7 cells assessed as inhibition of viral DNA replication
[8] = test system: Hepatitis B virus subtype adw2; assay: Antiviral activity against Hepatitis B virus subtype adw2 infected in human HuH7 cells assessed as reduction in major S/preS RNA level at 2.5 to 10 ug/ml after 2 days by northern blot method; type: functional, cell-based
Summary of the method: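 After pHBV1.2 transfection of Huh7 cells for 2 days, cells were treated at 2.5, 5 or 10 μg/mL for 2 more days. Total RNA was Northern-blotted with an HBV whole-genome DNA probe. GAPDH served as loading control and β-gal marked transfection efficiency. Bands from three experiments were quantified by densitometry and normalized to GAPDH.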

[9] = molecular target: T1, NF-kappa-B inhibitor alpha (Homo sapiens) (UniProt P25963); assay: Decrease in IKBalpha phosphorylation in human HuH7 cells transfected with pHBV1.2 at 5 ug/ml after 2 days by immunoblot method relative to control; type: cell-based; summary of the method: as §1
T1 sequence (whole entry): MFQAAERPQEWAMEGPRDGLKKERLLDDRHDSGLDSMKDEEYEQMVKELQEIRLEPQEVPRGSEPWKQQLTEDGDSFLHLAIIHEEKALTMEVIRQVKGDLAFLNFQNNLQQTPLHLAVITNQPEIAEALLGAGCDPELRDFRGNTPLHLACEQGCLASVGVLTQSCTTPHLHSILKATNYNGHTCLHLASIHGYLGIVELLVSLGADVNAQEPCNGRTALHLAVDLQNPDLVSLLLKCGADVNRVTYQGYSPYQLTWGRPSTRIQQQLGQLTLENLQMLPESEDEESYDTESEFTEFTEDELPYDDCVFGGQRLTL

[10] = molecular target: T1, NF-kappa-B inhibitor alpha (Homo sapiens); assay: Decrease in IKBalpha phosphorylation in human HuH7 cells transfected with pHBV1.2 at 2.5 ug/ml after 2 days by immunoblot method relative to control; type: cell-based; summary of the method: as §1
[11] = Effect on ISRE (unknown origin) promoter activity expressed in human HuH7 cells cotransfected with pHBV1.2 at 10 ug/ml after 24 hrs by luciferase reporter gene assay; type: cell-based
Summary of the method: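 Huh7 seeded in 24-well plates for 24 h. They were cotransfected with pHBV1.2 plus a luciferase reporter carrying the AP-2 (pAP2-Luc) or ISRE (pISRE-Luc) element, at 1 μg/well, and pRLSV40, in serum-free DMEM for 24 h. After a PBS wash, cells were placed in DMEM with 2% FBS and treated with 10 μg/mL. Luciferase was read from lysates; mean ± SD, n = 3.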

[12] = Cytotoxicity against human HepG2.2.15 cells assessed as reduction in cell viability after 3 days by MTS assay; conditions: read-out: TC50
Huh-7 [13] = assay: Decrease in IKKalpha protein expression in human HuH7 cells transfected with pHBV1.2 at 5 ug/ml after 2 days by immunoblot method relative to control; type: functional; summary of the method: as §1
Huh-7 [14] = assay: Decrease in IKBalpha protein expression in human HuH7 cells transfected with pHBV1.2 after 2 days by immunoblot method; type: functional, cell-based; summary of the method: as §1
[15] = Antiviral activity against Hepatitis B virus subtype adw2 infected in human HuH7 cells assessed as effect on HBx level at 2.5 ug/ml after 2 days by immunoblot method relative to control; type: functional
Summary of the method: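 Huh7 cells were transfected with pHBV1.2 (1.2-fold HBV adw2 genome) for 2 days, then exposed to 2.5, 5 or 10 μg/mL for another 2 days. Whole-cell protein was extracted with protease inhibitors. SHBs, HBcAg and HBx were detected by immunoblot, with α-tubulin for comparison.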

[16] = Decrease in NF-kB (unknown origin) promoter activity expressed in human HuH7 cells cotransfected with pHBV1.2 at 10 ug/ml after 24 hrs by luciferase reporter gene assay; type: cell-based
Summary of the method: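 Huh7 cells were seeded for 24 h, then cotransfected with pHBV1.2, pRLSV40 and pAP1-Luc or pNF-κB-Luc responsive-element reporter for 24 h. Cells were treated at 10 μg/mL for 24 h and lysates were assayed for luciferase. Mean ± SD, n = 3, compared with untreated cells.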

[17] = test system: Hepatitis B virus subtype adw2; assay: Antiviral activity against Hepatitis B virus subtype adw2 infected in human HuH7 cells assessed as inhibition of viral DNA replication at 10 ug/ml cotreated with MAPK activator anisomycin after 2 days by RT-PCR method; type: functional, cell-based; summary of the method: as §2
Hepatitis B virus = assay: Decrease in HBV S promoter activity infected in human HuH7 cells cotransfected with pHBV1.2 at 10 ug/ml after 24 hrs by luciferase reporter gene assay; type: cell-based
Summary of the method: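 Huh7 cells were seeded for 24 h, then cotransfected with pHBV1.2, pRLSV40 and a pGL4.17-based Core (nt 1636-1851), S (nt 3114-220), PreS (nt 2438-2855) or X (nt 1071-1357) promoter-luciferase construct for 24 h. Cells were then treated at 10 μg/mL for 24 h and lysates were assayed for luciferase. Mean ± SD, n = 3.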

In the case of `C=C1C[C@@]23CC[C@H]4[C@@](C)(CCC[C@@]4(C)NC(=O)NCCCC)[C@@H]2CC[C@]1(O)C3`, the “fold change (FC)” value (Huh-7 [1]) is reported as 1.1, the fold change (FC) [2] is reported as 0.95 and the Activity (Huh-7 [3]) is reported as “Active”. The “fold change (FC)” value (Huh-7 [4]) was 0.25, the inhibition [5] was “inactive” and the “fold change (FC)” value (Huh-7 [6]) was 0.33. The selectivity ratio [7] was 57.7, the Activity [8] was “Active” and the fold change (FC) [9] was 0.94. The fold change (FC) [10] was 0.97, the Activity [11] was “inactive” and the CC50 at 72 h [12] was 972 µM. For the same compound, the “fold change (FC)” value (Huh-7 [13]) was 1.01, the Activity (Huh-7 [14]) was “Dose-dependent effect” and the “fold change (FC)” value [15] was 1.12. The Activity [16] was “Active”, the inhibition [17] was “inactive” and the Activity (Hepatitis B virus) was “Active”.
